In the library only some 2.6% were active in any assay of this set; here they are far more common.
rRNA inh HTS: inhibits bacterial ribosomal RNA function over humanized ribosomes | E. coli WT GFP vs humanized-ribosome RFP mutants, fluorescence, 24 h; hits give low values; DMSO median 0, no signal -100 | GFP signal change (wild-type ribosome), % (test concentration not listed) | 350,000 compounds, 1.6% hits;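 active = significant combined selectivity score with lowered wild-type GFP, culture density cut under 30%, mutant RFP and density less affected; inactive = any of these conditions unmet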
RAD52 anneal inh: RAD52 (human) annealing inhibition | P43351 | recombinant RAD52 DNA annealing, FRET fluorescence | inhibition, % at 18.7 µM | 360,000 compounds, 0.46% hits;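 active = every replicate showing at least 50% inhibition; inconclusive = mean inhibition at least 50% but not in every replicate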
INS-1E GSIS act: GLuc luminescence reporter in INS-1E cells, primary screen for activators of glucose-dependent secretion of insulin; 370,000 compounds, 0.61% hits; INS-1E GLuc reporter insulin secretion, 2-3 h; activation, % at 16.6 µM; AID 743287;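 active = lowest replicate activation of at least 40%, so every replicate reaches that level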;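 note: 0% = median of neutral control wells and 100% = median of IBMX positive control wells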
MLL AF4-AF9 inh: inhibitors of human MLL-AF4/AF9 interaction; 350,000 compounds, 0.47% hits; AlphaScreen, biotin-AF4 peptide binding to FLAG-AF9; inhibition, % at 10 µM; P42568;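 active = every replicate reaching a set inhibition limit, whatever the replicate mean, cut at about 25% in these data; inconclusive = mean inhibition reaches that limit but some replicates miss it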;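 note: 0% = plate neutral control median and 100% = total signal loss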
Target sequence (P42568 whole entry, looked up): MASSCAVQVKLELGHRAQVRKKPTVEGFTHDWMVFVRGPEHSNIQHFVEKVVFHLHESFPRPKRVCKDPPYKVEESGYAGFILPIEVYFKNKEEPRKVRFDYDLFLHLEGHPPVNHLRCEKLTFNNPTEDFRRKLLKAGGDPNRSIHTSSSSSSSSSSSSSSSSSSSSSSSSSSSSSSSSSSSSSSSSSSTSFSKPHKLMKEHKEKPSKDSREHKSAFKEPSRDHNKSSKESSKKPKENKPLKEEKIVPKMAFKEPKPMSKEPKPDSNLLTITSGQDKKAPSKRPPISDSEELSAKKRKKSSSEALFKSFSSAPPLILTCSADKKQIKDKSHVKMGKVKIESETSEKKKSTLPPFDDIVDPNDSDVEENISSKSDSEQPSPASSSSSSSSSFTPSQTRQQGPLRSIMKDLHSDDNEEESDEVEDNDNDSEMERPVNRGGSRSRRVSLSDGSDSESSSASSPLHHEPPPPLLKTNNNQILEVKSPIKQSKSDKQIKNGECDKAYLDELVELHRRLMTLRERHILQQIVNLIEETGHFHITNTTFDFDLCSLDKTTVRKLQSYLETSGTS
E-selectin induc: induces E-selectin expression in human endothelial cells; 260,000 compounds, 0.37% hits; P16581; HUVEC E-selectin immunofluorescence imaging; normalized: neutral wells 0, TNF-alpha wells 100; AID 686992; activation, % at 7.58 µM;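 active = mean E-selectin-positive cell signal at least 10% of the positive control, reached in at least 60% of replicates, without over 20% cell loss; inconclusive = no rule given, readout overlaps actives, possibly toxicity-flagged; inactive = the rest, including those meeting only one limit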
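Read-out basis: % PE-positive cells; Test system: HUVEC primary endothelial cells; Technique: immunofluorescence imaging; Dosing: single-point compound dose.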
RAD54 branch: RAD54 (human) branch migration inhibition; Q92698; RAD54 Holliday junction branch migration, FAM/BHQ fluorescence; inhibition, % at 10.4 µM; 360,000 compounds, 0.14% hits;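 active = mean normalized replicate activity at least 40 and at least half of replicates scoring 40 or more; inconclusive = only one of the two criteria met; inactive = mean below 40 and under half of replicates reaching 40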;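 note: 0% = median of neutral control wells and 100% = median of positive control wells; inhibitors cause a drop in the FAM fluorescence signal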
* = called active by the depositor; ? = inconclusive; / = no result shown.

SMILES | rRNA inh HTS | RAD52 anneal inh | INS-1E GSIS act | MLL AF4-AF9 inh | E-selectin induc | RAD54 branch
Cc1ccc(S(=O)(=O)N[C@@H]2C=C[C@H](CC(=O)N3CCN(c4ccccc4)CC3)O[C@@H]2CO)cc1 | -3 | 4 | 2 | 1 | 0 | -7
COc1cccc(-c2ccc3n(c2=O)C[C@H]2[C@H](CO)[C@@H](C(=O)NC4CCC4)N(S(C)(=O)=O)[C@@H]32)c1 | -3 | -7 | -1 | 1 | 0 | 0
COc1ccccc1NC(=O)N1CC[C@H]2[C@@H]1c1cc(-c3ccccc3)ccc1N(C)[C@H]2CO | -5 | 58* | -11 | -1 | 0 | 17
CC(=O)c1cccc(N(CC(=O)NC2CCCCC2)C(=O)c2csnn2)c1 | / | -12 | -4 | 34* | / | 1
C[C@H]1CN([C@@H](C)CO)C(=O)c2cccc(NS(=O)(=O)c3ccc(Cl)cc3)c2O[C@H]1CN(C)S(C)(=O)=O | 5 | 13 | 6 | -3 | 0 | 0
O=C(O)c1ccc(-n2nnnc2SCc2cccc(Br)c2)cc1 | -11 | -11 | 63* | 1 | 0 | -16
O=[N+]([O-])c1cc(CN2CCCCCC2)ccc1O | 25 | -13 | -4 | -1 | 0 | -13
CCc1ccc2c(CN3CCC(C(=O)OC)CC3)cc(=O)oc2c1 | -22* | -12 | 3 | -5 | / | -12
COc1ccc(Nc2nc3ccc(OC)cc3s2)cc1 | -26* | 4 | 7 | 8 | / | /
CC(=O)Nc1sc(N/N=C/c2ccc(N(C)C)cc2)nc1-c1ccc(C)cc1 | -33* | -24 | 5 | -1 | 0 | 8
O=C(O)CCC1(CCC(=O)O)CCCC(CCC(=O)O)(CCC(=O)O)C1=O | 18 | -9 | 47* | 2 | 0 | -1
COc1ccc(N2CCN(C(=O)C(=O)c3cccc([N+](=O)[O-])c3)CC2)cc1 | -4.6* | -1 | / | 9 | 0 | /
C=CCOc1ccc(CNc2ccc3[nH]c(=O)[nH]c3c2)cc1OCC | 4 | 5 | 8 | 5 | 2 | /
CC(=O)N1Cc2cc(C(=O)NCc3cc(F)cc(F)c3)nc(-c3cccc(C4=CCCC4)c3)c2[C@H]1CCO | / | -28 | / | 1 | / | /
C[C@@H]1CN([C@@H](C)CO)C(=O)c2cc(NC(=O)C3CCCCC3)ccc2O[C@@H](C)CCCCO[C@@H]1CN(C)Cc1ccccc1 | 1 | -9 | -17 | 7 | 0 | 7
CCOc1ccccc1C(=O)OCC(=O)NCc1ccc2c(c1)OCO2 | -1 | -19 | 47* | 0 | 0 | 4
CC(C)OC(=O)NCCOC(=O)Nc1ccccc1Cl | -2 | 11 | 3 | -4 | 0 | /
O=C(N/N=C/c1ccccn1)c1cccc(S(=O)(=O)Nc2ccccc2Cl)c1 | -40* | -35 | 18 | -3 | 5 | /
O=C1C2CC=C(Cl)CC2C(=O)N1CCc1c[nH]c2ccccc12 (centres undefined) | -26* | -17 | 4 | 3 | / | -9
Fc1ccc(-n2cc(-c3ccccc3)c3c(N4CCOCC4)ncnc32)cc1 | -24* | -7 | 3 | 4 | 0 | /
Cc1cc2c(OCC(O)CNC(C)(C)C)cccc2[nH]1 (centres undefined) | / | / | / | / | / | -5
CO[C@H]1CN(C)C(=O)c2cc(NC(=O)C3CCOCC3)ccc2OC[C@H](C)N(Cc2cccnc2)C[C@H]1C | 1 | -8 | 0 | -2 | 0 | 4
COc1ccc(CCN(Cc2nc3ccccc3c(=O)[nH]2)C(=O)c2ccco2)cc1 | / | / | / | / | -2 | -4
COc1cc(OC)c2c(-c3ccccc3)cc(=O)oc2c1C(CCN1CCCC(C)C1)c1ccc2c(c1)OCO2 (centres undefined) | -9 | 17 | 4 | 32* | 0 | 2
CCC(=O)c1ccc(OCCn2cnc3ccccc32)cc1 | -34* | -15 | -11 | 1 | 1 | /
COc1cc(O)c2c(c1)oc(=O)c1c3cc(O)c(O)cc3oc21 | / | 77* | / | 4 | / | /
CCC1(C)Cc2ccccc2-c2nc(NCCO)[nH]c(=O)c21 (centres undefined) | -40 | 4 | -8 | / | / | -12
C/C(=N/OC(=O)c1ccc(C)cc1)c1cccs1 | / | / | / | / | / | -3
COc1ccccc1NS(=O)(=O)c1cc(C(=O)Nc2ccc(S(=O)(=O)Nc3onc(C)c3C)cc2)ccc1C | -21* | -11 | -1 | 0 | / | 2
COc1ccccc1C(=O)Nc1ccc2c(c1)nc1n2CCN(C2CCCCC2)C1 | -18* | -18 | 3 | 4 | / | 1
